Results as given in PubChem BioAssay.
Calls of active or inactive are those of the source.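 How the source made its calls, unless noted: active means viability at or below 10% of carrier control in both of two separate runs; inconclusive means viability at or below 10% in only one of the two runs; inactive means the rest.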

How the values were obtained:
[1] = Her2 expression decrease, cell viability multiplex – SKBR3 breast tumor cells, AlphaScreen, ATP viability, primary screen (AID 461;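 active means Her2 level under about 52% in both replicate screens, with viability over 70% of control, limit read from the data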;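 on Her2 level: lower value means less Her2 protein in the cells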;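 on viability: percent of carrier control wells set as 100% viability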); conditions: SKBR3 Her2 protein level, 18-24 h, measured here: SKBR3 viability, ATP luminescence, at 10 µM
[2] = molecular target: Receptor tyrosine-protein kinase erbB-2 (Homo sapiens) (UniProt P04626); test: as above; conditions: 18-24 h, at 10 µM, stronger effect = lower value
[3] = reduced viability of SK-BR-3 breast cancer cells – cell-based, 24 h, human, pilot screen (AID 572); conditions: SK-BR-3 viability, CellTiter-Glo luminescence, at 10 µM, stronger effect = lower value;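 further: compound exposure lasted between 18 and 24 h rather than exactly 24 h; 100% = carrier-treated control wells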
[4] = HUVEC growth inhibition – cell-based, human, primary screen (AID 575;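 active means viability at or below 30% in both replicate assays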;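 further: 100% = median of untreated cell wells with 0.1% DMSO on each plate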); conditions: HUVEC proliferation, CellTiter-Glo luminescence, 72 h; at 10 µM; stronger effect = lower value
Procedure, shortened: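 system = HUVEC primary cells | amount = 1250 cells/well | buffer or medium = supplemented EBM, 2% fetal bovine serum | dosing = single-point 10 µM, DMSO 0.1% final | times = 72 h compound incubation | detection = CTG luminescence | read-out = % viability relative to median vehicle-well signal on each plate | control set = vehicle and MePR control wells | format = collagen-coated 384-well format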

[5] = H69AR cell proliferation blockers – human, duplicate replicates, primary screen (AID 580;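 active means viability at or under a set limit in both replicates, limit being median viability minus 3 SD, cut at about 48% in these data, passing the limit was not always enough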;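 further: 100% = mean luminescence of untreated wells and 0% = no signal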); conditions: H69AR lung tumor cells viability, ATP luminescence, 72 h; at 10 µM; stronger effect = lower value
[6] = MRP1 drug-resistance reversers in H69AR cells – cell-based, doxorubicin co-treatment, pilot screen (AID 601;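 active means viability loss from added drug above about 55%, and viability with drug at most 40%, in both replicates, limit read from the data, passing the limit was not always enough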); conditions: CellTiter-Glo, 72 h, at 10 µM; for differential viability (reversal): stronger effect = higher value
[7] = yeast transport mutant growth inhibition pilot in 384-well plates, post-Golgi transport modulator project (AID 636; in the data active means inhibition above about 31%); conditions: absorbance 615 nm, about 18 h, stronger effect = higher value
[8] = growth suppression of yeast trafficking mutant, preliminary HTS, modulators of trafficking downstream of Golgi apparatus project, 1536-format plate, OD 615 nm (AID 637; in the data active means inhibition above about 30%); conditions: yeast transport mutant growth, absorbance 615 nm, 18 h; stronger effect = higher value
[9] = H69AR cells + 2 uM doxorubicin, measured here: viability with 2 uM doxorubicin, stronger effect = lower value
[10] = H69AR cells, compound alone cytotoxicity

Receptor tyrosine-protein kinase erbB-2 (Homo sapiens), sequence (P04626 whole entry, looked up): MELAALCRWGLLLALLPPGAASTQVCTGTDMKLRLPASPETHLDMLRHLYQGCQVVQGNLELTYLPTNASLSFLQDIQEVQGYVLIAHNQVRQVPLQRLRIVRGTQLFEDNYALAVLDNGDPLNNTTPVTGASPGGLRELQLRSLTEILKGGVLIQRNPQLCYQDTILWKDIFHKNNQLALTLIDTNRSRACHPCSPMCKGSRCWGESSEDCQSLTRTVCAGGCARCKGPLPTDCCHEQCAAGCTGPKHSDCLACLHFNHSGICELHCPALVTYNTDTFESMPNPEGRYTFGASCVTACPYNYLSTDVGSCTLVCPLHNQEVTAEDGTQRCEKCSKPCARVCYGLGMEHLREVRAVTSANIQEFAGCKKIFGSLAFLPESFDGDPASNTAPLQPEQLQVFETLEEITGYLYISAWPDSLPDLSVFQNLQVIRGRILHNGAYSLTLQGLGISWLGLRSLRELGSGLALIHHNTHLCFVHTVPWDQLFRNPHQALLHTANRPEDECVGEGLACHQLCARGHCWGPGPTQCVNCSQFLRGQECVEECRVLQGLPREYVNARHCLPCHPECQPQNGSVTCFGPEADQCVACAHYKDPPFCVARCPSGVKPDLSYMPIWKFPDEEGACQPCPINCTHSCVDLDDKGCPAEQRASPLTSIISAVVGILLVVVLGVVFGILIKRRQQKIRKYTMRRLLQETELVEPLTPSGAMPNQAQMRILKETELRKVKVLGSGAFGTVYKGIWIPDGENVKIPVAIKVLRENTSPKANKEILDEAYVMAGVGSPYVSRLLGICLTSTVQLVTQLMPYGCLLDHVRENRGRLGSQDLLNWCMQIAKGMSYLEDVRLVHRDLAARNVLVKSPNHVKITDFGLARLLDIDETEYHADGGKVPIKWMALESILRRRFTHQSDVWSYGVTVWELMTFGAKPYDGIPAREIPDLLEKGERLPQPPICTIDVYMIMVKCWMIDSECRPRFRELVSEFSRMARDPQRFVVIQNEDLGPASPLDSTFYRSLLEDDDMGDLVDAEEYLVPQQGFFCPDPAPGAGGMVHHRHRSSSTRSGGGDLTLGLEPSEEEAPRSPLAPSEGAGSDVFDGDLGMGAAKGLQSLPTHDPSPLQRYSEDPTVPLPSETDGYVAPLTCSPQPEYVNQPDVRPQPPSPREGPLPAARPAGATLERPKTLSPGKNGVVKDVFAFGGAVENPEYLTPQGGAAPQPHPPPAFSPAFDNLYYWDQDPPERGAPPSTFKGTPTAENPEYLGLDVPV

SMILES	viability [1] [%]	Her2 level [2]	viability [3]	viability [4]	viability [5]	differential viability (reversal) ([6]; H69AR cells + 2 uM doxorubicin)	viability [6, 9] [%]	viability [6, 10] [%]	inhibition [7]	inhibition [8]
Cc1nc2sc3c(c2c(=O)o1)CCC3	110	80.5% (inactive)	110% (inactive)	84.3% (inactive)	88.1% (inactive)	-14.3% (inactive)	102	88.1	-3.42% (inactive)	6.89% (inactive)
CCOC(=O)Cc1csc(NC(=O)CSc2nnc(-c3ccncc3)n2Cc2ccco2)n1	107	82.5% (inactive)	107% (inactive)	94.1% (inactive)	97.6% (inactive)	7.66% (inactive)	89.9	97.6	-5.14% (inactive)	5.24% (inactive)
O=C(CSc1nc(O)cc(=O)n1-c1ccccc1)N1CCCCC1	100	77% (inactive)	100% (inactive)	80.8% (inactive)	98.8% (inactive)	2.4% (inactive)	96.4	98.8	-6.44% (inactive)	3.97% (inactive)
COc1ccccc1CNS(=O)(=O)c1cccc(S(=O)(=O)N2CCOCC2)c1	91.5	101% (inactive)	91.5% (inactive)	81.6% (inactive)	91.7% (inactive)	3.38% (inactive)	88.3	91.7	-3.2% (inactive)	-1.48% (inactive)
O=c1[nH]c(Nc2ccccc2)cc2ccccc12	94.5	92% (inactive)	94.5% (inactive)	82.2% (inactive)	101% (inactive)	3.34% (inactive)	97.9	101	2.5% (inactive)	14.3% (inactive)
CCOC(=O)Cn1c(CN2CCOCC2)nc2c1c(=O)[nH]c(=O)n2C	95	109% (inactive)	95% (inactive)	97.5% (inactive)	99.7% (inactive)	0.165% (inactive)	99.5	99.7	-3.72% (inactive)	-0.67% (inactive)
CC(=O)Nc1ccc(S(=O)(=O)n2cnc(C)c2)cc1	91	93.5% (inactive)	91% (inactive)	102% (inactive)	104% (inactive)	3.98% (inactive)	99.6	104	-0.53% (inactive)	-5% (inactive)
CCCCc1ccc(NC(=O)COCC)cc1	110	94% (inactive)	110% (inactive)	92.1% (inactive)	93.1% (inactive)	7.21% (inactive)	85.9	93.1	-2.63% (inactive)	5.08% (inactive)
Cn1c(N2CCC(C(N)=O)CC2)nc2c1c(=O)n(Cc1ccc(Br)cc1)c(=O)n2C	95	84.5% (inactive)	95% (inactive)	98.5% (inactive)	102% (inactive)	8.06% (inactive)	93.8	102	3.38% (inactive)	-5.08% (inactive)
COc1cc(/C=N/n2c(C)nnc2C)cc(OC)c1OC	104	95% (inactive)	104% (inactive)	105% (inactive)	103% (inactive)	19.3% (inactive)	83.6	103	-0.53% (inactive)	5.74% (inactive)
CC(=O)N1CCc2cc(S(=O)(=O)CCC(=O)Nc3cccc(F)c3)ccc21	109	104% (inactive)	109% (inactive)	97.3% (inactive)	93.8% (inactive)	13.1% (inactive)	80.7	93.8	-4.74% (inactive)	-1.5% (inactive)
O=C(NCC1CCCO1)c1cccc(N2C(=O)C3C4C=CC(C4)C3C2=O)c1 (stereo not given)	110	94% (inactive)	110% (inactive)	98.4% (inactive)	100% (inactive)	10.3% (inactive)	89.8	100	-6.4% (inactive)	-9.84% (inactive)
Cc1sc2nc(SCc3nc4ccccc4[nH]3)n(Cc3ccco3)c(=O)c2c1C	96.5	92.5% (inactive)	96.5% (inactive)	91.7% (inactive)	84.6% (inactive)	8.02% (inactive)	76.6	84.6	-0.13% (inactive)	-1.8% (inactive)
COc1ccccc1C(=O)N1CCCC(c2nc(-c3cc(OC)c(OC)c(OC)c3)no2)C1 (stereo not given)	120	90% (inactive)	120% (inactive)	99.4% (inactive)	78.8% (inactive)	23.2% (inactive)	55.6	78.8	-6.71% (inactive)	7.3% (inactive)
CCn1cc(C(=O)N2CCN(C(=O)c3ccco3)CC2)c2cc(OC)c(OC)cc2c1=O	95	84% (inactive)	95% (inactive)	91.3% (inactive)	98.1% (inactive)	0.175% (inactive)	97.9	98.1	-4.61% (inactive)	-2.36% (inactive)
CN(CC(O)COc1ccc(OCC(O)CN(C)C2CCCCC2)cc1)C1CCCCC1 (stereo not given)	88	82% (inactive)	88% (inactive)	65.5% (inactive)	89.9% (inactive)	10.4% (inactive)	79.5	89.9	-5.66% (inactive)	4.6% (inactive)
